# Source: PubChem (The Scripps Research Institute Molecular Screening Center)
# This is a sample that favours compounds with a hit; in the whole collection about 2.9% have one here.
# CHO parental Ca – ATP-evoked calcium signal inhibitors, parental CHO, primary screen, counter-screen for OX1R antagonist project, cell-based, fluorescence, Fluo-8 calcium dye | parental CHO-K1, ATP-induced calcium, Fluo-8 fluorescence | AID 463079, 2010 | inhibition, % at 5.6 µM | 0.63% of 330,000 active;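 active means inhibition above that plate's mean sample inhibition plus 3 SD, cut at about 26% in these data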;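 further: 0% = ATP-challenged DMSO wells and 100% = DMSO wells without ATP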
#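 Assay system – parental CHO cells · Reagent – ATP stimulus · Detection – intracellular calcium via Fluo-8 no-wash fluorescent dye · Evaluation – percent inhibition of ATP-evoked calcium rise, normalized to controls · Controls – ATP wells versus no-ATP DMSO wells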
# CHO-K1 Ca antag – counter-screen for M1 antagonists: effect in parental CHO-K1 cells. inhibition, % at 3 µM. 0.6% of 360,000 active. AID 602250. ATP-induced calcium, Fluo-8 fluorescence;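 active means inhibition above a per-plate cutoff, the plate's mean sample inhibition plus 3 SD, cut at about 24% in these data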;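 further: 0% = DMSO plus EC80 ATP and 100% = DMSO alone without ATP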
# CHO-K1 Ca ag – counter-screen for M1 agonists: effect in parental CHO-K1 cells | Fluo-8 calcium fluorescence; scaled to maximal ATP response, vehicle zero | activation, % at 3 µM | 0.48% of 360,000 active; in the data active means activation above about 15%;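 further: untransfected CHO-K1 host cells lacking M1 receptor as counterscreen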
# OX1R antag-1 – antagonists of human orexin 1 receptor (OX1R); OX1R-expressing cells, FRET antagonist read-out; 1.8% of 330,000 active; AID 485270, 2010; inhibition, % at 6.6 µM; Orexin/Hypocretin receptor type 1 (Homo sapiens), O43613; in the data active means inhibition mostly above about 38%, no sharp cut-off; inactive means mostly below about 40%;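 further: 0% = agonist challenge alone and 100% = reference antagonist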
# Target sequence (O43613 whole entry, looked up): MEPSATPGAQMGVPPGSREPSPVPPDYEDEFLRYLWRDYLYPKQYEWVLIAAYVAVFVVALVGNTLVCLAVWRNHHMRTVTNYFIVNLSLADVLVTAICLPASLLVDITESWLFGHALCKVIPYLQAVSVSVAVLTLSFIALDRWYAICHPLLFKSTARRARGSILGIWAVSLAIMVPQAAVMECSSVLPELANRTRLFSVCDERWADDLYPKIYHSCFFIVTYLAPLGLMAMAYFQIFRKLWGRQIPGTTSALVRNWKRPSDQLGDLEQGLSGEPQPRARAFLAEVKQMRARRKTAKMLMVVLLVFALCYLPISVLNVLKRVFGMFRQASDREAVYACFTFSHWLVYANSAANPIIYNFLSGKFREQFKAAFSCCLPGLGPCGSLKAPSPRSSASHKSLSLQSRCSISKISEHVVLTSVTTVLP
# OX1R antag-2 – OX1R (HCRTR1) antagonists, primary screen, fluorescence, CHO/OX1R cells, Fluo-8 calcium, orexin A | 0.43% of 330,000 active | inhibition, % at 5 µM | AID 434989, 2010 | Orexin/Hypocretin receptor type 1 (Homo sapiens), O43613 | Fluo-8 calcium fluorescence;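 active means inhibition above its plate's threshold, mean inhibition of all tested compounds on the plate plus 3 SD, cut at about 37% in these data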;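 further: 0% = orexin A challenge wells and 100% = SB-334867-A antagonist wells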
# M1 PAM parental – nonselective calcium activators in parental CHO-K1 cells, primary screen, counter-screen for M1 PAM project, cell-based, Fluo-8 calcium fluorescence, full deck, 1536-well; ATP EC20; 0% at ATP EC20, 100% at ATP max; activation, % at 3 µM; 0.02% of 360,000 active; AID 602247, 2012;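 active means activation above the run cutoff, the mean activation of all test compounds plus 3 SD, cut at about 40% in these data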;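 further: peak over basal fluorescence ratio in a 140 s read after ATP addition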
# Active calls of the source: *; nt = not tested or not shown.
SMILES,CHO parental Ca,CHO-K1 Ca antag,CHO-K1 Ca ag,OX1R antag-1,OX1R antag-2,M1 PAM parental
O=C(O)c1ccc(N/N=C/c2cn(Cc3ccccc3F)c3ccccc23)cc1,13.3,8.5,23.1*,5.4,8.3,0.8
COC(=O)C1CCCCN1C(=O)c1cc(COc2cccc3cnccc23)on1 (stereo not drawn),53.8*,28.1*,15.3*,37.2,27.4,-22.3
Cc1ccc(Cl)cc1NC(=O)CN1C(=O)NC2(CCCCCC2)C1=O,-6.2,-17.0,0.7,11.5,-6.1,2.4
CC(=O)c1cccc(-c2ccnc3c2CC(C(=O)NCc2ccccc2)O3)c1 (stereo not drawn),nt,-10.6,2.2,nt,nt,9.2
N=c1oc2cc(O)ccc2cc1C(=O)Nc1ccc(F)cc1,-3.4,-1.5,0.7,3.5,-13.2,-0.9
CC(C)[C@H](NS(=O)(=O)c1ccccc1F)C(=O)NC1CCCCC1,-11.3,-15.0,0.8,39.1*,29.3,20.1
COc1cccc2cc(C(C)=O)c(=O)oc12,-3.7,-41.2,1.1,28.8,0.6,29.2
COc1ccccc1CCc1nnc(CCC(=O)N(C)Cc2cccc3cnccc23)o1,-9.3,25.3*,0.3,16.5,-35.0,-16.1
CC1CCN(S(=O)(=O)c2ccc(NC(=O)c3ccncc3)cc2)CC1,1.0,-3.8,9.9,15.6,0.8,16.0
COc1ccccc1C(=O)NCCNc1nc2cc(C)cc(C)c2cc1C#N,-30.5,0.4,-0.2,40.9,-10.8,11.6
NC(=O)c1ccc(NC(=O)COc2coc(CN3CCc4ccccc4C3)cc2=O)cc1,0.2,6.9,16.0*,24.8,-3.5,1.8
CCn1c2ccccc2c2cc(NC(=O)c3ccccc3[N+](=O)[O-])ccc21,-2.4,0.2,0.2,24.0,7.7,6.0
COc1ccc(OCCCC(=O)NNC(=O)c2ccncc2)cc1,-7.1,4.4,0.6,3.9,7.2,-5.5
COC(=O)c1cc(=O)nc(NN=Cc2ccc(OC)cc2)s1,nt,23.9*,-0.1,nt,nt,-8.6
CC1(C)CC2CC(C)(CN2C(=S)Nc2ccccc2)C1 (stereo not drawn),-10.5,-12.0,15.7*,7.9,-20.7,22.1
N#Cc1ccsc1NC(=O)CCc1ccccc1,-1.0,-9.7,0.6,10.5,-20.6,15.5
CC(=O)Nc1ccc(NS(=O)(=O)c2ccc3c(c2)oc(=O)n3C)cc1,6.5,0.8,0.4,14.5,-2.2,-7.7
O=C(Nc1cccc(-c2cn3cccnc3n2)c1)c1cccs1,-8.0,-7.1,2.1,15.4,-0.8,14.7
CC(C)c1ccc2oc(-c3cc(N)ccc3O)nc2c1,-6.3,24.0*,0.1,10.0,-11.5,-5.7
O=C(/C=C/[C@H]1O[C@@H](n2ccc(=O)[nH]c2=O)[C@H](O)[C@@H]1O)NCCN1CCCCC1,nt,-11.5,-0.1,nt,nt,-4.3
O=C(COc1ccc2ccccc2c1Br)Nc1cccnc1,-13.7,-5.6,8.2,1.5,-5.8,0.6
COC(=O)CCN(C(=O)c1ccc(N2CCCCC2)c([N+](=O)[O-])c1)c1ccccn1,4.1,7.1,20.1*,19.4,-14.8,10.3
COc1cc(NC(=O)CSc2nc(C3CC3)nc3ccccc23)cc(OC)c1,-20.0,-3.8,1.2,46.8*,-21.2,-12.8
Cc1ccc(C(=O)NNC(=O)c2ccc(NC(=O)C(C)(C)C)cc2)cc1,-3.3,4.2,15.2*,2.6,-11.8,2.4
Cc1cc(C)c2cc(C#N)c(NCCOC(=O)c3ccccc3C)nc2c1,-41.8,-18.4,-0.8,36.5*,-0.4,-3.4
SMILES,CHO parental Ca,CHO-K1 Ca antag,CHO-K1 Ca ag,OX1R antag-1,OX1R antag-2,M1 PAM parental
Cc1ccc(C=Nc2cc([N+](=O)[O-])ccc2C)s1,0.1,23.9*,-0.2,17.1,1.5,-14.7
Cc1ccccc1N=Nc1ccc(O)c2ncccc12,43.6,13.5,-0.1,13.3,25.6,-4.6
Cc1ccc(S(=O)(=O)N2CCCC2C(=O)NC2CCCCC2)cc1 (stereo not drawn),-5.4,-4.3,0.1,57.4*,17.1,-2.8
O=C(Nc1ccccc1)Nc1cccc(-c2cn3cccnc3n2)c1,-11.1,-10.3,2.5,13.1,-29.9,4.5
Cc1noc(C)c1S(=O)(=O)Nc1c(C)n(C)n(-c2ccccc2)c1=O,-17.3,31.1*,-0.3,20.0,-6.5,-6.1
CSc1ncnc2c1ncn2CCCNCCc1ccccn1,nt,-19.4,0.1,nt,nt,25.7
O=C(/C=C/c1cccc([N+](=O)[O-])c1)NCc1cccnc1,5.2,-8.2,0.1,72.2*,-13.7,18.4
OC1CCC(Nc2ccn3nc(-c4cccc(Cl)c4)cc3n2)CC1 (stereo not drawn),nt,-6.6,3.4,nt,nt,15.3
O=C(Cn1nc(-c2ccccc2)ccc1=O)N1CCCCC1,-7.4,-6.2,0.8,22.9,-30.4,-12.0
COc1ccc(-n2nc3c(N)n[nH]c3cc2=O)cc1,-8.7,-4.5,0.6,53.6*,-7.2,9.5
Nc1n[nH]c2cc(=O)n(-c3ccc(Cl)cc3)nc12,-6.9,-10.5,0.6,46.2*,-0.6,-3.5
COC(=O)c1cc(S(=O)(=O)N(C)Cc2ccco2)c[nH]1,3.6,-11.8,0.6,6.4,-2.0,4.6
COCC(=O)N1CCC(Oc2ccc(C(=O)N3C[C@@H]4CCC[C@H]3C4)cc2)CC1,nt,23.8*,0.4,nt,nt,-12.8
Cc1onc(-c2ccccc2)c1C(=O)NC(=S)NNC(=O)c1ccco1,19.7,-3.6,18.4*,13.8,20.0,7.5
Cc1ccc(C(=O)N/C(=C\c2ccc(-c3cccc([N+](=O)[O-])c3)o2)C(=O)NC(C)(C)C)cc1,-16.9,-0.9,3.0,74.0*,1.2,21.5
COC(=O)CCN(C(=O)c1ccc([N+](=O)[O-])cc1)c1ccccn1,-35.3,-8.6,0.7,33.7,-71.4,-2.3
O=C(C1CCC1)N1CCN(Cc2ccccc2)CC1,-1.8,-12.6,0.6,9.0,-7.5,23.4
Cc1cc(C)cc(NC(=S)N2CCN(C(=O)c3ccco3)CC2)c1,-12.2,25.4*,-0.6,10.2,-0.2,-28.2
CCOC(=O)C1(Cc2ccccc2)CCCN(C(=O)c2cnn(CC)c2)C1 (stereo not drawn),-2.7,28.7*,6.5,5.5,-7.3,6.2
CC(=O)N1CCc2cc(N=NC3=C(O)CC(C)(C)CC3=O)ccc21,2.7,-7.2,0.0,56.1*,-5.0,8.3
